According to ChEMBL document CHEMBL1149257, “Tetrasubstituted imidazole inhibitors of cytokine release: probing substituents in the N-1 position” (J Med Chem, 2004):

Columns and labels:
Blood [1] = experiment: Inhibition of LPS-induced TNFalpha production in human whole blood; assay type: functional, tissue-based
How it was run: (§1)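 Fresh blood from healthy human donors, preincubated 15 min at 37 °C, 5% CO2, with serially diluted compound in Cremophor EL/ethanol (1:1); 1% Cremophor EL/ethanol as control. Stimulated with LPS 1 μg/mL for 4 h at 37 °C, stopped on ice and centrifuged. TNFα and IL-1β in the supernatant measured by ELISA. IC50 from percent reduction versus control; mean of two independent experiments unless stated.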

[2] = biological target: Mitogen-activated protein kinase 14 (Homo sapiens, UniProt Q16539); experiment: Inhibition of mitogen-activated protein kinase p38 alpha
Blood [3] = experiment: Inhibition of LPS-induced IL1 beta production in human whole blood; assay type: functional, tissue-based; how it was run: as §1
CYP3A4 = CYP3A4 (Homo sapiens, UniProt P08684); experiment: Inhibition of human liver CYP3A4 at 10 uM; assay type: ADME
How it was run: (§2)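 Each isoform tested with the compound at a single concentration of 10 μM in phosphate buffer (pH 7.4) containing 0.1% DMSO; read out as percent inhibition of enzyme activity. Other conditions follow a previously reported protocol.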

CYP2D6 = CYP2D6 (Homo sapiens, UniProt P10635); experiment: Inhibition of human liver CYP2D6 at 10 uM; assay type: ADME; how it was run: as §2
CYP2C19 = CYP2C19 (Homo sapiens, UniProt P33261); experiment: Inhibition of human liver CYP2C19 at 10 uM; assay type: ADME; how it was run: as §2
CYP2C9 = CYP2C9 (Homo sapiens, UniProt P11712); experiment: Inhibition of human liver CYP2C9 at 10 uM; assay type: ADME; how it was run: as §2
CYP1A2 = biological target: T1, CYP1A2 (Homo sapiens, UniProt P05177); experiment: Inhibition of human liver CYP1A2 at 10 uM; assay type: ADME; how it was run: as §2
T1 sequence (P05177 whole entry): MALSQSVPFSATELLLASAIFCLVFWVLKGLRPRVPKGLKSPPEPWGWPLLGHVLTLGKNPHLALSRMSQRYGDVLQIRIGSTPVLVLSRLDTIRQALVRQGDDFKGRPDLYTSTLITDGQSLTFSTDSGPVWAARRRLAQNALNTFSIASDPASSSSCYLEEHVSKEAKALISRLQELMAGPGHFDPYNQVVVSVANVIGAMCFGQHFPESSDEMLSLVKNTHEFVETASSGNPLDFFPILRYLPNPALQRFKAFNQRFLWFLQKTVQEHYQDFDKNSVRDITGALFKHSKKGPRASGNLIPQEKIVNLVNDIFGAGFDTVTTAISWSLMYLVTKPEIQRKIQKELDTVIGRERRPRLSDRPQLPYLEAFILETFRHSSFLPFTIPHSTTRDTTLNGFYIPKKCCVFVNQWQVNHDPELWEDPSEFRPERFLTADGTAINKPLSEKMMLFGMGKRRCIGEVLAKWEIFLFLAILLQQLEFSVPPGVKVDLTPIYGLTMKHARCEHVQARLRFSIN

Sequence of CYP3A4 (P08684 whole entry, canonical isoform): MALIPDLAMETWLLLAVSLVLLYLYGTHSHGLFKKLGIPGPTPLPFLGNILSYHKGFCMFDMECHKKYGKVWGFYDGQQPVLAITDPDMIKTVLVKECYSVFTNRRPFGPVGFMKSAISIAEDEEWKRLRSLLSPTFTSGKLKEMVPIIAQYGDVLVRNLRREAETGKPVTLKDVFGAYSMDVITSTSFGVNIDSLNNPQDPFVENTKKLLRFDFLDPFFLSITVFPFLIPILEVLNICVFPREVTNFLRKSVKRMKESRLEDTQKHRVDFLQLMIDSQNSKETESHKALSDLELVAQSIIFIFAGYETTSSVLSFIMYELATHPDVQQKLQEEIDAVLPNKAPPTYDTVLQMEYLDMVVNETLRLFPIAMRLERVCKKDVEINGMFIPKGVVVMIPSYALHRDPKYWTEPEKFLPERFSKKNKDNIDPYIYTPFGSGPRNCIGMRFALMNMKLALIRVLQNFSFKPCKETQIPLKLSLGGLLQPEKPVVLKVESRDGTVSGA
Sequence of CYP2C19 (P33261 whole entry): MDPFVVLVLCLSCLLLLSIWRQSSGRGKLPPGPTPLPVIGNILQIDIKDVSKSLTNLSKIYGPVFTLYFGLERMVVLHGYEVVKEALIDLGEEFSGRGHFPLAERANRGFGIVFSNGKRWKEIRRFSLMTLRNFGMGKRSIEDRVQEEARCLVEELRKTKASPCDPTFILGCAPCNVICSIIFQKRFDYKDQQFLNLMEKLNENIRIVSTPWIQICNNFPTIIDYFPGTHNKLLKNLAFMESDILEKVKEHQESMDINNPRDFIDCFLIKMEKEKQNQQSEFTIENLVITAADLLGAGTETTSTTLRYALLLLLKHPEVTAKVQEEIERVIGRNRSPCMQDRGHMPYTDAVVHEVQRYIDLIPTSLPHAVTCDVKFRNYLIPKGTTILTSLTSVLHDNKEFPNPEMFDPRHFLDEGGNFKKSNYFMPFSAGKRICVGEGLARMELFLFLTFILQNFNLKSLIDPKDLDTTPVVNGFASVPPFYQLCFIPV
Sequence of Mitogen-activated protein kinase 14 (Q16539 whole entry): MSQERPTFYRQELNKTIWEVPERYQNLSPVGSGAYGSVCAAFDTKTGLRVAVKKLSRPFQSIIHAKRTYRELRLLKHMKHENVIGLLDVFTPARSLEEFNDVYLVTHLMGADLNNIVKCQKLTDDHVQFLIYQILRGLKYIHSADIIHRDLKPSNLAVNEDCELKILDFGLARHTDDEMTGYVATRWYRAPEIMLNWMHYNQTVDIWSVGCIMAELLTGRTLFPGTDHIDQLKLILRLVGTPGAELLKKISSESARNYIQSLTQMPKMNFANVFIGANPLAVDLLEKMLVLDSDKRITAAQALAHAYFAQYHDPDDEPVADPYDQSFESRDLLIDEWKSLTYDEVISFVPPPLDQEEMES
Sequence of CYP2C9 (P11712 whole entry): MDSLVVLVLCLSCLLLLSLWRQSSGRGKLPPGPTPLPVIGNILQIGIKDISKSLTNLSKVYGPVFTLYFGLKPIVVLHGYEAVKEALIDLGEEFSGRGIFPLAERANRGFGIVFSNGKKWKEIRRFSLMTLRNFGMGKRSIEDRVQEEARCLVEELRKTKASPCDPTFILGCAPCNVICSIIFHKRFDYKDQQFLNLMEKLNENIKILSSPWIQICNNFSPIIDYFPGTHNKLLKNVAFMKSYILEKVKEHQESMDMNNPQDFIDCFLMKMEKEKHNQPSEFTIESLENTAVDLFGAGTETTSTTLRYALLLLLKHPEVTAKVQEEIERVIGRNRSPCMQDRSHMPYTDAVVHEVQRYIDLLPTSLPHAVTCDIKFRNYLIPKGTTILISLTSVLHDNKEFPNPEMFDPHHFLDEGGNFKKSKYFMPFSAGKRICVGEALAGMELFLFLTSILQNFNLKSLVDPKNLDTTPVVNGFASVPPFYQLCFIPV
Sequence of CYP2D6 (P10635 whole entry): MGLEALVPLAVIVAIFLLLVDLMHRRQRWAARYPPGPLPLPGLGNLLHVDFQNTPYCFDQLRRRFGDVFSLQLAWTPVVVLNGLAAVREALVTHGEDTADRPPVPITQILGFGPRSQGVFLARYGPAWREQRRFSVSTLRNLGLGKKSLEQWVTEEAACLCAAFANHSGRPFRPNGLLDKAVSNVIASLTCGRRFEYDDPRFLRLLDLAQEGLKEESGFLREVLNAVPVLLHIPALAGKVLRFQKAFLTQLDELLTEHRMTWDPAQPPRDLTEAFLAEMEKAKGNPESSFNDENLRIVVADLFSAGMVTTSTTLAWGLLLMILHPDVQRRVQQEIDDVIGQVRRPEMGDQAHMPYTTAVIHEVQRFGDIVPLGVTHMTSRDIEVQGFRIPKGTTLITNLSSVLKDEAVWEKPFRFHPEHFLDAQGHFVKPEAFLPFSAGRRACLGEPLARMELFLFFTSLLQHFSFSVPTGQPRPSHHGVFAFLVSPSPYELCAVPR

IC50 [2] [µM] | Compound | also measured
> 10 | COCCCn1c(SCCC(=O)N2CCOCC2)nc(-c2ccc(F)cc2)c1-c1ccnc(NC(C)=O)c1 | –
0.46 | COCCn1c(SCCC(=O)N2CCOCC2)nc(-c2ccc(F)cc2)c1-c1ccnc(NC(C)=O)c1 | –
2.38 | CSCCn1c(SCc2ccc([S+](C)[O-])cc2)nc(-c2ccc(F)cc2)c1-c1ccnc(NC(C)=O)c1 (stereo not given) | –
7.29 | CSc1nc(-c2ccc(F)cc2)c(-c2ccnc(NC(C)=O)c2)n1CCNC(C)=O | –
1.31 | COCCCn1c(SCc2ccc([S+](C)[O-])cc2)nc(-c2ccc(F)cc2)c1-c1ccnc(NC(C)=O)c1 (stereo not given) | –
> 10 | C=CCOCCn1c(SCc2ccc([S+](C)[O-])cc2)nc(-c2ccc(F)cc2)c1-c1ccnc(NC(C)=O)c1 (stereo not given) | –
> 10 | CCOC(=O)N1CCC(n2c(SC)nc(-c3ccc(F)cc3)c2-c2ccnc(NC(C)=O)c2)CC1 | –
> 10 | CC(=O)NCCn1c(SCc2ccc([S+](C)[O-])cc2)nc(-c2ccc(F)cc2)c1-c1ccnc(NC(C)=O)c1 (stereo not given) | –
4.97 | C#CCOCCn1c(SCc2ccc([S+](C)[O-])cc2)nc(-c2ccc(F)cc2)c1-c1ccnc(NC(C)=O)c1 (stereo not given) | –
8.69 | CSc1nc(-c2ccc(F)cc2)c(-c2ccnc(NC(C)=O)c2)n1CC(C)O (stereo not given) | –
4.43 | CC(=O)Nc1cc(-c2c(-c3ccc(F)cc3)nc(SCc3ccc([S+](C)[O-])cc3)n2CCN2CCCCC2)ccn1 (stereo not given) | –
3.73 | CSc1nc(-c2ccc(F)cc2)c(-c2ccnc(NC(C)=O)c2)n1CC1COC(C)(C)O1 (stereo not given) | –
2.51 | CC(=O)Nc1cc(-c2c(-c3ccc(F)cc3)nc(SCCC(=O)N3CCOCC3)n2CCO)ccn1 | –
2.41 | CSc1nc(-c2ccc(F)cc2)c(-c2ccnc(NC(C)=O)c2)n1CCN(C)C | –
2.24 | CC(=O)Nc1cc(-c2c(-c3ccc(F)cc3)nc(SCc3ccc([S+](C)[O-])cc3)n2CCO)ccn1 (stereo not given) | –
9.5 | CC(=O)Nc1cc(-c2c(-c3ccc(F)cc3)nc(SCCC(=O)N3CCOCC3)n2CCCO)ccn1 | –
> 10 | CC(=O)Nc1cc(-c2c(-c3ccc(F)cc3)nc(SCc3ccc([S+](C)[O-])cc3)n2CC(C)O)ccn1 (stereo not given) | –
4.1 | COC(Cn1c(SC)nc(-c2ccc(F)cc2)c1-c1ccnc(NC(C)=O)c1)OC | –
0.15 | COCCn1c(SCc2ccc([S+](C)[O-])cc2)nc(-c2ccc(F)cc2)c1-c1ccnc(NC(C)=O)c1 (stereo not given) | –
6.28 | CSc1nc(-c2ccc(F)cc2)c(-c2ccnc(NC(C)=O)c2)n1CCCN1CCOCC1 | –
5.85 | CC(=O)Nc1cc(-c2c(-c3ccc(F)cc3)nc(SCc3ccc([S+](C)[O-])cc3)n2C)ccn1 (stereo not given) | –
> 10 | CC(=O)Nc1cc(-c2c(-c3ccc(F)cc3)nc(SCc3ccc([S+](C)[O-])cc3)n2C2CC(C)(C)NC(C)(C)C2)ccn1 (stereo not given) | –
> 10 | CC(=O)Nc1cc(-c2c(-c3ccc(F)cc3)nc(SCc3ccc([S+](C)[O-])cc3)n2CCOCCO)ccn1 (stereo not given) | –
2 | CC(=O)Nc1cc(-c2c(-c3ccc(F)cc3)nc(SCCCC(=O)N3CCOCC3)n2CCO)ccn1 | –
> 10 | CC(=O)Nc1cc(-c2c(-c3ccc(F)cc3)nc(SCc3ccc([S+](C)[O-])cc3)n2CCCN2CCOCC2)ccn1 (stereo not given) | –

Compound | IC50 [2] [µM] | also measured
C#CCOCCn1c(SC)nc(-c2ccc(F)cc2)c1-c1ccnc(NC(C)=O)c1 | 0.666 | IC50 (Blood [1]): 40 µM; IC50 (Blood [3]): 13.9 µM
CSc1nc(-c2ccc(F)cc2)c(-c2ccnc(NC(C)=O)c2)n1CCN1CCCCC1 | 1.34 | inhibition at 10 µM (CYP3A4): 97%; IC50 (Blood [1]): > 10 µM; inhibition at 10 µM (CYP2D6): 77.5%; inhibition at 10 µM (CYP2C19): 41%; inhibition at 10 µM (CYP2C9): 5%; IC50 (Blood [3]): > 10 µM; inhibition at 10 µM (CYP1A2): 12%
COCCCn1c(SC)nc(-c2ccc(F)cc2)c1-c1ccnc(NC(C)=O)c1 | 0.205 | IC50 (Blood [1]): 17.8 µM; IC50 (Blood [3]): 18.2 µM
C=CCOCCn1c(SC)nc(-c2ccc(F)cc2)c1-c1ccnc(NC(C)=O)c1 | 1.85 | IC50 (Blood [1]): > 100 µM; IC50 (Blood [3]): 48.5 µM
CSc1nc(-c2ccc(F)cc2)c(-c2ccnc(NC(C)=O)c2)n1CCO | 0.398 | IC50 (Blood [1]): 35.8 µM; IC50 (Blood [3]): 33.2 µM
CSc1nc(-c2ccc(F)cc2)c(-c2ccnc(NC(C)=O)c2)n1CCCO | 0.813 | IC50 (Blood [1]): 20.5 µM; IC50 (Blood [3]): 13.8 µM
CSCCn1c(SC)nc(-c2ccc(F)cc2)c1-c1ccnc(NC(C)=O)c1 | 0.431 | IC50 (Blood [1]): 44.2 µM; IC50 (Blood [3]): 36.4 µM
CSc1nc(-c2ccc(F)cc2)c(-c2ccnc(NC(C)=O)c2)n1CCN1CCOCC1 | 2.03 | IC50 (Blood [1]): > 10 µM; IC50 (Blood [3]): > 10 µM
COCCn1c(SC)nc(-c2ccc(F)cc2)c1-c1ccnc(NC(C)=O)c1 | 0.218 | inhibition at 10 µM (CYP3A4): 62%; IC50 (Blood [1]): 32.8 µM; inhibition at 10 µM (CYP2D6): 3.5%; inhibition at 10 µM (CYP2C19): 70.5%; inhibition at 10 µM (CYP2C9): 23.5%; IC50 (Blood [3]): 30.5 µM; inhibition at 10 µM (CYP1A2): 0%
CSc1nc(-c2ccc(F)cc2)c(-c2ccnc(NC(C)=O)c2)n1CCOCCO | 8.48 | inhibition at 10 µM (CYP3A4): 38%; IC50 (Blood [1]): > 100 µM; inhibition at 10 µM (CYP2D6): 0%; inhibition at 10 µM (CYP2C19): 19%; inhibition at 10 µM (CYP2C9): 18.5%; IC50 (Blood [3]): > 100 µM; inhibition at 10 µM (CYP1A2): 0%
